ChEMBL document CHEMBL4049410, “Novel benzimidazolyl tetrahydroprotoberberines: Design, synthesis, antimicrobial evaluation and multi-targeting exploration” (2017)
In brackets after ≈: the same amount, converted by molar mass. Activity calls are given as the source filed them. The rule behind the calls is not given here.

Experiments:
Proteus vulgaris = assay: Antibacterial activity against Bacillus proteus ATCC 13315 after 24 hrs by two-fold serial dilution assay; type: functional; details: Proteus vulgaris, ATCC 13315, 24 h; read-out: MIC
Procedure, shortened: (§1)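 Twofold serial broth dilution following NCCLS guidance, with Chloromycin, Norfloxacin and Fluconazole as positive controls. MIC in μM is the lowest concentration giving complete inhibition of visible bacterial or fungal growth.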

Bos taurus [1] = species: Bos taurus; assay: Inhibition of neutral red binding to calf thymus DNA up to 1.4 x 10^-5mol/L by UV-Visible absorption spectroscopy
Escherichia coli [2] = assay: Antibacterial activity against Escherichia coli JM109 after 24 hrs by two-fold serial dilution assay; type: functional; details: Escherichia coli, JM109, 24 h; read-out: MIC; procedure, shortened: as §1
Salmonella typhi = assay: Antibacterial activity against Bacillus typhi after 24 hrs by two-fold serial dilution assay; type: functional, Salmonella enterica subsp. enterica serovar Typhi; details: Salmonella enterica, 24 h; read-out: MIC
Shigella dysenteriae = assay: Antibacterial activity against Shigella dysenteriae after 24 hrs by two-fold serial dilution assay; type: functional; details: Shigella dysenteriae, 24 h; read-out: MIC
Staphylococcus aureus [3] = assay: Antibacterial activity against methicillin-resistant Staphylococcus aureus N315 after 24 hrs by two-fold serial dilution assay; type: functional; details: Staphylococcus aureus, N315, 24 h; read-out: MIC
Pseudomonas aeruginosa = assay: Antibacterial activity against Pseudomonas aeruginosa after 24 hrs by two-fold serial dilution assay; type: functional; details: Pseudomonas aeruginosa, 24 h; read-out: MIC; procedure, shortened: as §1
Bos taurus [4] = species: Bos taurus; assay: Induction of calf thymus DNA intercalation assessed as protection of compound quenching from iodide ion by fluorescence assay (reference value: 104.52 L/mol)
Saccharomyces cerevisiae = assay: Antifungal activity against Saccharomyces cerevisiae after 24 hrs by two-fold serial dilution assay; type: functional; details: Saccharomyces cerevisiae, 24 h; read-out: MIC; procedure, shortened: as §1
Escherichia coli [5] = assay: Induction of Escherichia coli pBR322 DNA cleavage assessed as conversion of covalently closed circular DNA to open circular form and linear form of DNA by agarose gel electrophoresis method
Procedure, shortened: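 Supercoiled pBR322 plasmid is incubated with compound at 25, 50 and 75 μM alongside a DNA-only control at 37 °C, pH 7.0. Products are resolved by gel electrophoresis, scoring conversion of Form I to Form II (nicked) and Form III (linear).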

Micrococcus luteus = assay: Antibacterial activity against Micrococcus luteus ATCC 4698 after 24 hrs by two-fold serial dilution assay; type: functional, NCTC 2665; details: Micrococcus luteus, NCTC 2665, 24 h; read-out: MIC; procedure, shortened: as §1
Pichia norvegensis = assay: Antifungal activity against Candida mycoderma after 24 hrs by two-fold serial dilution assay; type: functional; details: Pichia norvegensis, 24 h; read-out: MIC; procedure, shortened: as §1
Aspergillus flavus = assay: Antifungal activity against Aspergillus flavus after 24 hrs by two-fold serial dilution assay; type: functional; details: Aspergillus flavus, 24 h; read-out: MIC; procedure, shortened: as §1
Staphylococcus aureus [6] = assay: Antibacterial activity against Staphylococcus aureus ATCC 25923 after 24 hrs by two-fold serial dilution assay; type: functional; details: Staphylococcus aureus, ATCC 25923, 24 h; read-out: MIC; procedure, shortened: as §1
[7] = Binding affinity to DNA (unknown origin) by UV-Visible absorption spectroscopy
Procedure, shortened: (§2)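 Calf thymus DNA is held at a fixed concentration, quantified by A260 (ε260 = 6600 L mol⁻¹ cm⁻¹, per phosphate) and checked for A260/A280 > 1.8. It is titrated with increasing compound in Tris-HCl pH 7.4 at 290 K. UV-vis spectra are recorded, following absorbance at 260 nm. The binding constant K is derived from a linear fit (R, SD reported).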

Cyberlindnera jadinii = assay: Antifungal activity against Candida utilis after 24 hrs by two-fold serial dilution assay; type: functional; details: Williopsis jadinii, 24 h; read-out: MIC; procedure, shortened: as §1
Escherichia coli [8] = assay: Antibacterial activity against Escherichia coli DH52 after 24 hrs by two-fold serial dilution assay; type: functional; details: Escherichia coli, DH52, 24 h; read-out: MIC; procedure, shortened: as §1
[9] = Binding affinity to DNA (unknown origin) assessed as hyperchromic effect up to 1.4 x 10^-5mol/L by UV-Visible absorption spectroscopy; procedure, shortened: as §2
Candida albicans = assay: Antifungal activity against Candida albicans ATCC 76615 after 24 hrs by two-fold serial dilution assay; type: functional; details: Candida albicans, ATCC 76615, 24 h; read-out: MIC; procedure, shortened: as §1
Staphylococcus aureus [10] = assay: Antibacterial activity against methicillin-resistant Staphylococcus aureus N315 after 15 serial passages by two-fold serial dilution assay; type: functional
Procedure, shortened: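 Resistance-development test in MRSA. Cultures were propagated with fresh medium and serially diluted test agent, and the MIC was redetermined every 24 h. Parallel cultures were exposed to 2-fold dilutions of Chloromycin and Norfloxacin as positive controls. MIC was the lowest concentration giving complete growth inhibition.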

Bacillus subtilis = assay: Antibacterial activity against Bacillus subtilis after 24 hrs by two-fold serial dilution assay; type: functional; details: Bacillus subtilis, 24 h; read-out: MIC; procedure, shortened: as §1

Structure (SMILES)	MIC (Proteus vulgaris)	MIC (Escherichia coli [2])	MIC (Salmonella typhi)	MIC (Shigella dysenteriae)	MIC (Staphylococcus aureus [3])	MIC (Pseudomonas aeruginosa)	MIC (Saccharomyces cerevisiae)	MIC (Micrococcus luteus)	MIC (Pichia norvegensis)	MIC (Aspergillus flavus)	MIC (Staphylococcus aureus [6])	MIC (Cyberlindnera jadinii)	MIC (Escherichia coli [8])	MIC (Candida albicans)	MIC (Bacillus subtilis)	further results
COc1cc(-c2nc3cc(F)ccc3[nH]2)c2c(c1O)CN1CCc3cc4c(cc3C1C2)OCO4 (stereo unspecified)	69.6 µM (≈ 32 µg/mL)	8.7 µM (≈ 4 µg/mL)	14.5 µM (≈ 6.66 µg/mL)	17.4 µM (≈ 7.99 µg/mL)	17.4 µM (≈ 7.99 µg/mL)	11.6 µM (≈ 5.33 µg/mL)	8.7 µM (≈ 4 µg/mL)	46.4 µM (≈ 21.3 µg/mL)	8.7 µM (≈ 4 µg/mL)	58 µM (≈ 26.6 µg/mL)	58 µM (≈ 26.6 µg/mL)	14.5 µM (≈ 6.66 µg/mL)	23.2 µM (≈ 10.7 µg/mL)	58 µM (≈ 26.6 µg/mL)	4.4 µM (≈ 2.02 µg/mL)	inhibition (Bos taurus [1]): Active; KSV (Bos taurus [4]): 87.7 L/mol; Activity (Escherichia coli [5]): Dose-dependent effect; K [7]: 2.87 ×10⁴ L/mol; Activity [9]: Active; Activity (Staphylococcus aureus [10]): Active
COc1cc(-c2nc3ccccc3n2Cc2cccc(Cl)c2)c2c(c1O)CN1CCc3cc4c(cc3C1C2)OCO4 (stereo unspecified)	47.1 µM (≈ 26.7 µg/mL)	4.7 µM (≈ 2.66 µg/mL)	4.7 µM (≈ 2.66 µg/mL)	23.6 µM (≈ 13.4 µg/mL)	56.5 µM (≈ 32 µg/mL)	28.3 µM (≈ 16 µg/mL)	47.1 µM (≈ 26.7 µg/mL)	28.3 µM (≈ 16 µg/mL)	18.9 µM (≈ 10.7 µg/mL)	18.9 µM (≈ 10.7 µg/mL)	23.6 µM (≈ 13.4 µg/mL)	9.4 µM (≈ 5.32 µg/mL)	75.4 µM (≈ 42.7 µg/mL)	37.7 µM (≈ 21.3 µg/mL)	47.1 µM (≈ 26.7 µg/mL)	–
CCCCCCCCCCCCn1c(-c2cc(OC)c(O)c3c2CC2c4cc5c(cc4CCN2C3)OCO5)nc2ccccc21 (stereo unspecified)	5.5 µM (≈ 3.35 µg/mL)	26.2 µM (≈ 16 µg/mL)	8.7 µM (≈ 5.31 µg/mL)	175 µM (≈ 107 µg/mL)	175 µM (≈ 107 µg/mL)	17.5 µM (≈ 10.7 µg/mL)	70 µM (≈ 42.7 µg/mL)	105 µM (≈ 64 µg/mL)	3.3 µM (≈ 2.01 µg/mL)	43.8 µM (≈ 26.7 µg/mL)	26.2 µM (≈ 16 µg/mL)	17.5 µM (≈ 10.7 µg/mL)	87.5 µM (≈ 53.4 µg/mL)	5.5 µM (≈ 3.35 µg/mL)	35 µM (≈ 21.3 µg/mL)	–
COc1cc(-c2nc3ccccc3n2Cc2ccc(Cl)cc2Cl)c2c(c1O)CN1CCc3cc4c(cc3C1C2)OCO4 (stereo unspecified)	17.7 µM (≈ 10.6 µg/mL)	35.5 µM (≈ 21.3 µg/mL)	22.2 µM (≈ 13.3 µg/mL)	71.1 µM (≈ 42.7 µg/mL)	53.3 µM (≈ 32 µg/mL)	88.8 µM (≈ 53.3 µg/mL)	26.6 µM (≈ 16 µg/mL)	44.4 µM (≈ 26.7 µg/mL)	13.3 µM (≈ 7.99 µg/mL)	71.1 µM (≈ 42.7 µg/mL)	22.2 µM (≈ 13.3 µg/mL)	22.2 µM (≈ 13.3 µg/mL)	107 µM (≈ 64 µg/mL)	22.2 µM (≈ 13.3 µg/mL)	11.1 µM (≈ 6.67 µg/mL)	–
CCn1c(-c2cc(OC)c(O)c3c2CC2c4cc5c(cc4CCN2C3)OCO5)nc2ccccc21 (stereo unspecified)	56.8 µM (≈ 26.7 µg/mL)	28.4 µM (≈ 13.3 µg/mL)	14.2 µM (≈ 6.67 µg/mL)	136 µM (≈ 64 µg/mL)	14.2 µM (≈ 6.67 µg/mL)	68.2 µM (≈ 32 µg/mL)	22.7 µM (≈ 10.7 µg/mL)	28.4 µM (≈ 13.3 µg/mL)	56.8 µM (≈ 26.7 µg/mL)	56.8 µM (≈ 26.7 µg/mL)	28.4 µM (≈ 13.3 µg/mL)	34.1 µM (≈ 16 µg/mL)	136 µM (≈ 64 µg/mL)	17 µM (≈ 7.98 µg/mL)	34.1 µM (≈ 16 µg/mL)	–
COc1ccc2c(c1O)CN1CCc3cc4c(cc3C1C2)OCO4 (stereo unspecified)	1310 µM (≈ 427 µg/mL)	656 µM (≈ 213 µg/mL)	787 µM (≈ 256 µg/mL)	1570 µM (≈ 512 µg/mL)	1310 µM (≈ 427 µg/mL)	787 µM (≈ 256 µg/mL)	1570 µM (≈ 512 µg/mL)	1570 µM (≈ 512 µg/mL)	164 µM (≈ 53.3 µg/mL)	656 µM (≈ 213 µg/mL)	787 µM (≈ 256 µg/mL)	1050 µM (≈ 341 µg/mL)	1570 µM (≈ 512 µg/mL)	524 µM (≈ 171 µg/mL)	1570 µM (≈ 512 µg/mL)	–
COc1cc(C=O)c2c(c1O)CN1CCc3cc4c(cc3C1C2)OCO4 (stereo unspecified)	483 µM (≈ 171 µg/mL)	242 µM (≈ 85.3 µg/mL)	302 µM (≈ 107 µg/mL)	121 µM (≈ 42.7 µg/mL)	302 µM (≈ 107 µg/mL)	302 µM (≈ 107 µg/mL)	362 µM (≈ 128 µg/mL)	302 µM (≈ 107 µg/mL)	242 µM (≈ 85.3 µg/mL)	151 µM (≈ 53.3 µg/mL)	724 µM (≈ 256 µg/mL)	302 µM (≈ 107 µg/mL)	242 µM (≈ 85.3 µg/mL)	151 µM (≈ 53.3 µg/mL)	483 µM (≈ 171 µg/mL)	–
COc1ccc2cc3[n+](cc2c1OC)CCc1cc2c(cc1-3)OCO2 [BERBERINE]	688 µM	1380 µM	459 µM	1150 µM	230 µM	574 µM	287 µM	1380 µM	287 µM	1150 µM	1380 µM	574 µM	1150 µM	918 µM	1150 µM	–
COc1cc(-c2nc3ccccc3n2Cc2ccc(Cl)c(Cl)c2)c2c(c1O)CN1CCc3cc4c(cc3C1C2)OCO4 (stereo unspecified)	22.2 µM (≈ 13.3 µg/mL)	44.4 µM (≈ 26.7 µg/mL)	53.3 µM (≈ 32 µg/mL)	44.4 µM (≈ 26.7 µg/mL)	22.2 µM (≈ 13.3 µg/mL)	35.5 µM (≈ 21.3 µg/mL)	26.6 µM (≈ 16 µg/mL)	107 µM (≈ 64 µg/mL)	53.3 µM (≈ 32 µg/mL)	88.8 µM (≈ 53.3 µg/mL)	35.5 µM (≈ 21.3 µg/mL)	44.4 µM (≈ 26.7 µg/mL)	44.4 µM (≈ 26.7 µg/mL)	44.4 µM (≈ 26.7 µg/mL)	22.2 µM (≈ 13.3 µg/mL)	–
